Measurements: ChEMBL document CHEMBL2311390, “Synthesis and preliminary evaluation of pharmacological properties of some piperazine derivatives of xanthone” (Bioorg Med Chem, 2013)

Key:
Rattus norvegicus [1] = test: Cardiotoxicity in Wistar rat assessed as hear beats per min at 5 mg/kg, iv after 15 mins by ECG analysis; type: toxicity, organism-based; design: dose 5 mg/kg, route intravenous; conditions: in vivo, 0.25 h
Summary of the method: (§1)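 Male normotensive Wistar rats, 170–350 g, six per group. Compound given iv at a constant volume of 1 mL/kg. ECG was recorded just before dosing and at 1, 5 and 15 min after. PQ, QRS and QT intervals and heart rate were read from the trace. Groups were compared by one-way ANOVA.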

[2] = Displacement of [3H]CGP-12177 from beta1-adrenergic receptor in rat cerebral cortex by liquid scintillation counting; type: tissue-based
Summary of the method: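 Rat cerebral cortex was homogenised in ice-cold 50 mM Tris-HCl pH 7.6 and spun at 20,000 g for 20 min at 0–4 °C, then washed once. Radioligands: [3H]prazosin 0.2 nM for α1, [3H]clonidine 2 nM for α2, [3H]CGP-12177 0.2 nM for β1. Test compounds were run at 7–8 concentrations from 10^-11 to 10^-4 M. Nonspecific binding was defined with phentolamine (α1), clonidine (α2) or propranolol (β1). Counting was by liquid scintillation, in duplicate. Ki was derived by Cheng–Prusoff from 2–3 experiments.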

Rattus norvegicus [3] = test: Hypotensive activity in normotensive Wistar rat assessed as reduction of diastolic blood pressure at 2.5 mg/kg, iv after 60 mins; type: functional, Artery
Summary of the method: (§2)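 Male normotensive Wistar rats (170–350 g) were anaesthetised with thiopental 75 mg/kg ip. The right carotid artery was cannulated with heparin-saline tubing for pressure recording. After a 5 min stabilisation, compound was injected into a caudal vein at 1 mL/kg. Systolic and diastolic pressure were followed up to 60 min. Data are means ± SEM of 5–6 animals, compared by one-way ANOVA.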

Rattus norvegicus [4] = test: Hypotensive activity in normotensive Wistar rat assessed as reduction of diastolic blood pressure at 2.5 mg/kg, iv after 20 mins; type: functional, Artery; summary of the method: as §2
Rattus norvegicus [5] = test: Hypotensive activity in normotensive Wistar rat assessed as reduction of diastolic blood pressure at 2.5 mg/kg, iv after 30 mins; type: functional, Artery; summary of the method: as §2
Rattus norvegicus [6] = test: Hypotensive activity in normotensive Wistar rat assessed as reduction of diastolic blood pressure at 2.5 mg/kg, iv after 10 mins; type: functional, Artery; summary of the method: as §2
Rattus norvegicus [7] = test: Hypotensive activity in normotensive Wistar rat assessed as reduction of systolic blood pressure at 2.5 mg/kg, iv after 60 mins; type: functional, Artery; summary of the method: as §2
Rattus norvegicus [8] = test: Hypotensive activity in normotensive Wistar rat assessed as reduction of diastolic blood pressure at 2.5 mg/kg, iv after 5 mins; type: functional, Artery; summary of the method: as §2
Rattus norvegicus [9] = test: Hypotensive activity in normotensive Wistar rat assessed as reduction of systolic blood pressure at 2.5 mg/kg, iv after 30 mins; type: functional, Artery; summary of the method: as §2
Rattus norvegicus [10] = test: Hypotensive activity in normotensive Wistar rat assessed as reduction of systolic blood pressure at 2.5 mg/kg, iv after 10 mins; type: functional, Artery; summary of the method: as §2
Rattus norvegicus [11] = test: Hypotensive activity in normotensive Wistar rat assessed as reduction of systolic blood pressure at 2.5 mg/kg, iv after 20 mins; type: functional, Artery; summary of the method: as §2
Rattus norvegicus [12] = test: Hypotensive activity in normotensive Wistar rat assessed as reduction of systolic blood pressure at 2.5 mg/kg, iv after 5 mins; type: functional, Artery; summary of the method: as §2
Rattus norvegicus [13] = test: Antiarrhythmic activity in iv dosed Wistar rat adrenaline-induced arrhythmia model assessed as reduction of heart-rhythm disturbance administered 15 mins adrenaline-challenge; type: functional; conditions: 0.25 h
Summary of the method: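 Anaesthetised male Wistar rats (thiopental 75 mg/kg ip). Test compound iv at 1 mL/kg, given 15 min before adrenaline 20 µg/kg iv. Activity means no premature beats and inhibition of arrhythmia, judged against a control group. There were three dose groups of six rats. ED50 with confidence limits was calculated by the Litchfield–Wilcoxon method.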

Rattus norvegicus [14] = test: Cardiotoxicity in Wistar rat assessed as hear beats per min at 2.5 mg/kg, iv after 15 mins by ECG analysis; type: toxicity, organism-based; design: dose 2.5 mg/kg, route intravenous; conditions: in vivo, 0.25 h
Summary of the method: (§3)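 Male normotensive Wistar rats (170–350 g, groups of six) were anaesthetised. Compound was given iv at 1 mL/kg. ECG was recorded just before dosing and at 1, 5 and 15 min after, and PQ, QRS and QT intervals and heart rate were read. Groups were compared by one-way ANOVA.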

Rattus norvegicus [15] = test: Cardiotoxicity in Wistar rat assessed as QT interval at 2.5 mg/kg, iv after 15 mins by ECG analysis; type: toxicity, organism-based; design: dose 2.5 mg/kg, route intravenous; conditions: in vivo, 0.25 h; summary of the method: as §3
Rattus norvegicus [16] = test: Cardiotoxicity in Wistar rat assessed as QRS interval at 2.5 mg/kg, iv after 15 mins by ECG analysis; type: toxicity, organism-based; design: dose 2.5 mg/kg, route intravenous; conditions: in vivo, 0.25 h; summary of the method: as §3
Rattus norvegicus [17] = test: Cardiotoxicity in Wistar rat assessed as PQ interval at 2.5 mg/kg, iv after 15 mins by ECG analysis; type: toxicity, organism-based; design: dose 2.5 mg/kg, route intravenous; conditions: in vivo, 0.25 h; summary of the method: as §3
Rattus norvegicus [18] = test: Cardiotoxicity in Wistar rat assessed as hear beats per min at 2.5 mg/kg, iv after 10 mins by ECG analysis; type: toxicity, organism-based; design: dose 2.5 mg/kg, route intravenous; conditions: in vivo
Rattus norvegicus [19] = test: Cardiotoxicity in Wistar rat assessed as QT interval at 2.5 mg/kg, iv after 10 mins by ECG analysis; type: toxicity, organism-based; design: dose 2.5 mg/kg, route intravenous; conditions: in vivo
Rattus norvegicus [20] = test: Cardiotoxicity in Wistar rat assessed as QRS interval at 2.5 mg/kg, iv after 10 mins by ECG analysis; type: toxicity, organism-based; design: dose 2.5 mg/kg, route intravenous; conditions: in vivo
Rattus norvegicus [21] = test: Cardiotoxicity in Wistar rat assessed as PQ interval at 2.5 mg/kg, iv after 10 mins by ECG analysis; type: toxicity, organism-based; design: dose 2.5 mg/kg, route intravenous; conditions: in vivo
Rattus norvegicus [22] = test: Cardiotoxicity in Wistar rat assessed as hear beats per min at 2.5 mg/kg, iv after 5 mins by ECG analysis; type: toxicity, organism-based; design: dose 2.5 mg/kg, route intravenous; conditions: in vivo; summary of the method: as §3
Rattus norvegicus [23] = test: Cardiotoxicity in Wistar rat assessed as QT interval at 2.5 mg/kg, iv after 5 mins by ECG analysis; type: toxicity, organism-based; design: dose 2.5 mg/kg, route intravenous; conditions: in vivo; summary of the method: as §3
Rattus norvegicus [24] = test: Cardiotoxicity in Wistar rat assessed as QRS interval at 2.5 mg/kg, iv after 5 mins by ECG analysis; type: toxicity, organism-based; design: dose 2.5 mg/kg, route intravenous; conditions: in vivo; summary of the method: as §3
Rattus norvegicus [25] = test: Cardiotoxicity in Wistar rat assessed as PQ interval at 2.5 mg/kg, iv after 5 mins by ECG analysis; type: toxicity, organism-based; design: dose 2.5 mg/kg, route intravenous; conditions: in vivo; summary of the method: as §3
Rattus norvegicus [26] = test: Cardiotoxicity in Wistar rat assessed as hear beats per min at 10 mg/kg, iv after 5 mins by ECG analysis; type: toxicity, organism-based; design: dose 10 mg/kg, route intravenous; conditions: in vivo; summary of the method: as §1
Rattus norvegicus [27] = test: Hypotensive activity in normotensive Wistar rat assessed as reduction of systolic blood pressure at 0.31 mg/kg, iv after 30 mins; type: functional, Artery
Summary of the method: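 Male normotensive Wistar rats (170–350 g) anaesthetised with thiopental 75 mg/kg ip; right carotid artery cannulated with heparinised saline-filled polyethylene tubing for pressure recording. After a 5 min stabilisation, compound given into the caudal vein at 1 mL/kg. Systolic pressure is recorded at 0, 5, 10, 20, 30 and 60 min, and the data are reported as mean ± SEM of five to six animals, with one-way ANOVA.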

Rattus norvegicus [28] = test: Hypotensive activity in normotensive Wistar rat assessed as reduction of diastolic blood pressure at 0.16 mg/kg, iv after 60 mins; type: functional, Artery
Summary of the method: (§4)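 Male normotensive Wistar rats were anaesthetised with thiopental 75 mg/kg ip. The right carotid artery was cannulated with heparinised saline for pressure recording. After 5 min of stabilisation, compound was injected into the tail vein at 1 mL/kg. Systolic and diastolic pressure were followed up to 60 min. Data are means ± SEM of 5–6 rats, analysed by one-way ANOVA.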

Rattus norvegicus [29] = test: Hypotensive activity in normotensive Wistar rat assessed as reduction of diastolic blood pressure at 0.31 mg/kg, iv after 30 mins; type: functional, Artery; summary of the method: as §4
Rattus norvegicus [30] = test: Hypotensive activity in normotensive Wistar rat assessed as reduction of diastolic blood pressure at 0.31 mg/kg, iv after 60 mins; type: functional, Artery; summary of the method: as §4
Rattus norvegicus [31] = test: Hypotensive activity in normotensive Wistar rat assessed as reduction of diastolic blood pressure at 0.31 mg/kg, iv after 10 mins; type: functional, Artery; summary of the method: as §4

Structure (SMILES) | Ki [2] | Activity (Rattus norvegicus [3]) | Activity (Rattus norvegicus [4]) | Activity (Rattus norvegicus [5]) | Activity (Rattus norvegicus [6]) | Activity (Rattus norvegicus [7]) | Activity (Rattus norvegicus [8]) | Activity (Rattus norvegicus [9]) | Activity (Rattus norvegicus [10]) | Activity (Rattus norvegicus [11]) | Activity (Rattus norvegicus [12]) | ED50 (Rattus norvegicus [13]) | Activity (Rattus norvegicus [14]) | Activity (Rattus norvegicus [15]) | Activity (Rattus norvegicus [16]) | Activity (Rattus norvegicus [17]) | Activity (Rattus norvegicus [18]) | Activity (Rattus norvegicus [19]) | Activity (Rattus norvegicus [20]) | Activity (Rattus norvegicus [21]) | also measured
Cl.Cl.O=c1c2ccccc2oc2c(OCC(O)CN3CCN(C/C=C/c4ccccc4)CC3)cccc12 (racemic) | 5.2 µM | 105 mmHg | 114 mmHg | 110.8 mmHg | 117.2 mmHg | 125.6 mmHg | 118.4 mmHg | 132.6 mmHg | 144.2 mmHg | 139.8 mmHg | 144.2 mmHg | – | – | – | – | – | – | – | – | – | Activity (Rattus norvegicus [1]): 309 bpm
COc1ccccc1N1CCN(CC(COc2cccc3c(=O)c4ccccc4oc23)OC(C)=O)CC1.Cl (racemic) | 11.2 µM | – | – | – | – | – | – | – | – | – | – | 0.87 mg/kg | 366.3 bpm | 60 ms | 19 ms | 48 ms | 369 bpm | 60 ms | 19 ms | 48 ms | Activity (Rattus norvegicus [22]): 375 bpm; Activity (Rattus norvegicus [23]): 61.8 ms; Activity (Rattus norvegicus [24]): 19 ms; Activity (Rattus norvegicus [25]): 48 ms
Cl.Cl.Cl.O=c1c2ccc(Cl)cc2oc2c(OCC(O)CN3CCN(CCOc4ccccc4)CC3)cccc12 (racemic) | – | – | – | – | – | – | – | – | – | – | – | – | – | – | – | – | – | – | – | – | Activity (Rattus norvegicus [26]): 303.69 bpm
COc1ccccc1N1CCN(CCCOc2cccc3c(=O)c4ccccc4oc23)CC1.Cl | 3.2 µM | – | – | – | – | – | – | – | – | – | – | 0.69 mg/kg | 295.7 bpm | 71.8 ms | 20.3 ms | 43.5 ms | 306.7 bpm | 69.8 ms | 20.6 ms | 43.2 ms | Activity (Rattus norvegicus [27]): 119.5 mmHg; Activity (Rattus norvegicus [22]): 314.4 bpm; Activity (Rattus norvegicus [23]): 70 ms; Activity (Rattus norvegicus [24]): 20.4 ms; Activity (Rattus norvegicus [25]): 43 ms; Activity (Rattus norvegicus [28]): 95.2 mmHg; Activity (Rattus norvegicus [29]): 103.3 mmHg; Activity (Rattus norvegicus [30]): 97.2 mmHg; Activity (Rattus norvegicus [31]): 107.7 mmHg
Cl.Cl.Cl.O=c1c2ccc(Cl)cc2oc2c(OCC(O)CN3CCN(C/C=C/c4ccccc4)CC3)cccc12 (racemic) | 43 µM | 108.6 mmHg | 110.4 mmHg | 110.8 mmHg | 110.6 mmHg | 126.8 mmHg | 103.2 mmHg | 129.8 mmHg | 133 mmHg | 130.8 mmHg | 125 mmHg | – | – | – | – | – | – | – | – | – | Activity (Rattus norvegicus [1]): 329.3 bpm
Cl.Cl.Cl.O=c1c2ccc(Cl)cc2oc2c(OCC(O)CN3CCN(Cc4ccccc4)CC3)cccc12 (racemic) | – | 134.2 mmHg | 134.5 mmHg | 134.2 mmHg | 132.2 mmHg | 151.2 mmHg | 128.7 mmHg | 152.2 mmHg | 149.5 mmHg | 152.5 mmHg | 147.2 mmHg | – | – | – | – | – | – | – | – | – | Activity (Rattus norvegicus [26]): 295.3 bpm
COc1ccccc1N1CCN(CC(O)COc2cccc3c(=O)c4ccccc4oc23)CC1.Cl (racemic) | 7.6 µM | – | – | – | – | – | – | – | – | – | – | 0.88 mg/kg | 303.3 bpm | 68.4 ms | 20.2 ms | 42.8 ms | 315.2 bpm | 68.2 ms | 19.8 ms | 43.3 ms | Activity (Rattus norvegicus [27]): 118.6 mmHg; Activity (Rattus norvegicus [22]): 341.2 bpm; Activity (Rattus norvegicus [23]): 69.7 ms; Activity (Rattus norvegicus [24]): 19.6 ms; Activity (Rattus norvegicus [25]): 44.3 ms; Activity (Rattus norvegicus [28]): 101.5 mmHg; Activity (Rattus norvegicus [29]): 100.6 mmHg; Activity (Rattus norvegicus [30]): 98.4 mmHg; Activity (Rattus norvegicus [31]): 103 mmHg
